According to paper PMC3047606 (The Journal of General Physiology, 2011):
Numbering of substitutions follows the chain as printed. “And” between values parts separate entries of the source, which are not always exact repeats. Equal values may be shown once. “Also recorded” adds a separate entry of the source. Read-outs that look alike come from different tables or passages of the source. Marks after values point to notes of the source that are not given here.

Assays:
human TRPV3 (WT) = molecular target: T1, human TRPV3 (WT) (Homo sapiens, UniProt Q8NET8); assay type: cell-based
T1 sequence (Q8NET8 1-790): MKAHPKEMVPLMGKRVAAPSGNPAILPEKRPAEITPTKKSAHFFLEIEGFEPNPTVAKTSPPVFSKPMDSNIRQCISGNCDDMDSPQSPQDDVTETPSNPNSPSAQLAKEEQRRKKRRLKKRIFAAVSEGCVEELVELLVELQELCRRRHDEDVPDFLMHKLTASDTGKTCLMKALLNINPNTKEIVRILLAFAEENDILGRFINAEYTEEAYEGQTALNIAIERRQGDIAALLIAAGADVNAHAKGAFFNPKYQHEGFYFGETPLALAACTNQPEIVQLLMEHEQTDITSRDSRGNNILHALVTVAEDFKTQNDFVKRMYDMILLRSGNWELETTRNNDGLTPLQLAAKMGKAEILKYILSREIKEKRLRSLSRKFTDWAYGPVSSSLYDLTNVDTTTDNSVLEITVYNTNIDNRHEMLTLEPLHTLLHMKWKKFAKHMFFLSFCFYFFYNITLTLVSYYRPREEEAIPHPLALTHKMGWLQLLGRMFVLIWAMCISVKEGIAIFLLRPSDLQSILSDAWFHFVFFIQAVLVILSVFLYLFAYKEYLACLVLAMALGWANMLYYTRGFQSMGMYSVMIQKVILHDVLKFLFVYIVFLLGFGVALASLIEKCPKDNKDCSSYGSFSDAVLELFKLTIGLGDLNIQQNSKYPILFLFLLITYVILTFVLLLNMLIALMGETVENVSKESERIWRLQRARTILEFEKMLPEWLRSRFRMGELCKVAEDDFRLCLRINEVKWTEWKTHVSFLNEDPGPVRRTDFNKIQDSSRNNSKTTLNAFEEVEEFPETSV

native TRPV3 channels = molecular target: T2, native TRPV3 channels (Homo sapiens, UniProt Q8NET8); assay type: cell-based; conditions: for activation of membrane currents by TRP channel agonists: bath superfusion, 2-APB 30 µM; for increase of 2-APB-activated TRPV3 whole cell current amplitude: 100 µM ATP, n = 4 cells
T2 sequence (Q8NET8 1-790): T1 sequence (Q8NET8 1-790)
How it was run: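 Whole-cell voltage clamp of primary human epidermal keratinocytes plated on coverslips and recorded 24–48 h later, at room temperature. Bath was NaCl/KCl/HEPES/glucose/MgCl2/1.8 mM BaCl2, pH 7.4; pipette was Cs-methanesulfonate with ~50 nM free Ca2+, pH 7.3. Voltage steps were run in 30 µM 2-APB, then with 100 µM ATP or vehicle. Tail currents were fitted with Boltzmann functions for V0.5 and VIF; n = 4 cells.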

TRPV3 R696A [1] = molecular target: T3, TRPV3 R696A (Homo sapiens, UniProt Q8NET8, R696A); assay type: cell-based
T3 sequence (Q8NET8 1-790 R696A): T1 sequence (Q8NET8 1-790) with R696A

WT TRPV3 = molecular target: T4, WT TRPV3 (Homo sapiens, UniProt Q8NET8); assay type: biochemical; conditions: inside-out patches, +80 mV; for effect on NPOPEN of PI-PLC-stimulated TRPV3: 30 µM diC8-phosphatidylinositol phosphate
T4 sequence (Q8NET8 1-790): T1 sequence (Q8NET8 1-790)
How it was run: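 WT TRPV3 was expressed in HM1 cells by calcium-phosphate transfection and recorded 24–48 h later. Inside-out patches were held at +80 mV in symmetrical NaCl/HEPES/EGTA at pH 7.4. Patches got anti-PI(4,5)P2 mAb (1:200) or 0.5 U/ml PI-PLC for 5 min, or 100 µM OAG for 2 min, by perfusion and then a still bath. diC8-phosphoinositides were added after PI-PLC. NPOPEN was taken before and after; Hill fit over 1–60 µM.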

TRPV3 R696A [2] = molecular target: T3, TRPV3 R696A; assay type: biochemical; conditions: 30 µM diC8-PI(4,5)P2, inside-out patches
How it was run: (§1)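 HM1 cells were calcium-phosphate transfected with the mutant channel, GFP-identified, and used 24–48 h later. Inside-out patches were held at +80 mV at 21–24°C in symmetrical 145 mM NaCl, 5 mM […], 20 mM HEPES, 1 mM EGTA, pH 7.4. Patches received anti-PI(4,5)P2 mAb (1:200) or 0.5 U/ml PI-PLC, then 30 µM diC8-PI(4,5)P2. NPOPEN was measured, n = 3–5 patches.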

TRPV3 K705A = molecular target: T5, TRPV3 K705A (Homo sapiens, UniProt Q8NET8, K705A); assay type: biochemical; conditions: 30 µM diC8-PI(4,5)P2, inside-out patches
T5 sequence (Q8NET8 1-790 K705A): T1 sequence (Q8NET8 1-790) with K705A
How it was run: as §1

NCCOB(c1ccccc1)c1ccccc1 [2-APB, 2-aminoethyoxy diphenylborinate]
increase in 2-APB potency after CCh exposure (human TRPV3 (WT)): approximately fourfold
activation of membrane currents by TRP channel agonists (native TRPV3 channels; whole cell): activated small voltage-dependent currents

Nc1ncnc2c1ncn2[C@@H]1O[C@H](COP(=O)(O)OP(=O)(O)OP(=O)(O)O)[C@@H](O)[C@H]1O [ATP]
increase of 2-APB-activated TRPV3 whole cell current amplitude (native TRPV3 channels; 30 µM 2-APB, +80 mV): 5.6 ± 1.6 fold
increase of 2-APB-activated TRPV3 whole cell current amplitude (native TRPV3 channels; 30 µM 2-APB, −80 mV): 6.3 ± 1.9 fold
increase of voltage-independent fraction (VIF) (native TRPV3 channels; after 100 µM ATP, 30 µM 2-APB): 26.7 ± 5.1%
shift of half-maximal activation (V0.5) (native TRPV3 channels; after 100 µM ATP, 30 µM 2-APB): −61.7 ± 17.8 mV

C[N+](C)(C)CCOC(N)=O.[Cl-] [CCh, carbamylcholine]
Arrhenius slope of temperature-dependent activation (human TRPV3 (WT)): 10.3
apparent threshold for temperature-dependent activation (Th) (human TRPV3 (WT)): 18.3 ^a °C
change of thermal coefficient (Q10) by CCh exposure (human TRPV3 (WT)): changed only slightly
fold change in step current (human TRPV3 (WT)): 31.1 fold and 31.1 ± 7.9 fold
shift of apparent threshold for thermal activation (Th) (human TRPV3 (WT)): −10 °C
ΔVIF (TRPV3 R696A [1]): 21.3%

Cc1ccc(C(C)C)cc1O [Carvacrol, carvacrol]
activation of membrane currents by TRP channel agonists (native TRPV3 channels; whole cell): elicited currents

CCCCCCCC/C=C\CCCCCCCC(=O)OC[C@H](CO)OC(C)=O [OAG, 1-oleoyl-2-acetyl-sn-glycerol]
effect on TRPV3 channel activity (NPOPEN) (WT TRPV3; 100 µM OAG): did not significantly increase; also recorded: failed to significantly elevate NPOPEN

CCCCCCCC(=O)OC[C@H](COP(=O)(O)O[C@@H]1[C@H](O)[C@H](OP(=O)(O)O)[C@@H](O)[C@H](O)[C@H]1O)OC(=O)CCCCCCC [PI(3)P]
effect on NPOPEN of PI-PLC-stimulated TRPV3 (WT TRPV3): failed to significantly decrease NPOPEN

CCCCCCCC(=O)OC[C@H](COP(=O)(O)O[C@H]1[C@H](O)[C@@H](OP(=O)(O)O)[C@H](OP(=O)(O)O)[C@@H](OP(=O)(O)O)[C@H]1O)OC(=O)CCCCCCC [PI(3,4,5)P3]
effect on NPOPEN of PI-PLC-stimulated TRPV3 (WT TRPV3): failed to significantly decrease NPOPEN

CCCCCCCC(=O)OC[C@H](COP(=O)(O)O[C@@H]1[C@H](O)[C@H](OP(=O)(O)O)[C@@H](O)[C@H](OP(=O)(O)O)[C@H]1O)OC(=O)CCCCCCC [PI(3,5)P2]
effect on NPOPEN of PI-PLC-stimulated TRPV3 (WT TRPV3): failed to significantly decrease NPOPEN

CCCCCCCC(=O)OC[C@H](COP(=O)(O)O[C@H]1[C@H](O)[C@@H](O)[C@H](OP(=O)(O)O)[C@@H](O)[C@H]1O)OC(=O)CCCCCCC [PI(4)P]
effect on NPOPEN of PI-PLC-stimulated TRPV3 (WT TRPV3): failed to significantly decrease NPOPEN

CCCCCCCC(=O)OC[C@H](COP(=O)(O)O[C@H]1[C@H](O)[C@@H](OP(=O)(O)O)[C@H](O)[C@@H](O)[C@H]1O)OC(=O)CCCCCCC [PI(5)P]
effect on NPOPEN of PI-PLC-stimulated TRPV3 (WT TRPV3): failed to significantly decrease NPOPEN

N.N.N.N.N.N.N.N.N.N.N.N.N.N.[Cl-].[Cl-].[Cl-].[Cl-].[Cl-].[Cl-].[O-2].[O-2].[Ru+3].[Ru+3].[Ru+4] [Ruthenium red]
block of 2-APB-activated current (native TRPV3 channels; whole cell, ruthenium red): eliminated only the inward component

COC[C@H]1OC(=O)c2coc3c2[C@@]1(C)C1=C(C3=O)[C@@H]2CCC(=O)[C@@]2(C)C[C@H]1OC(C)=O [WM, wortmannin]
current potentiation (fold increase) (human TRPV3 (WT)): 9.6 ± 2.2 fold and 13.2 ± 2.8 fold
ΔV0.5 (human TRPV3 (WT)): −98.4 ± 18.6 mV
ΔVIF (human TRPV3 (WT)): 19.7 ± 3.8%

CC12CCC(CC1=O)C2(C)C (stereo not drawn) [camphor]
activation of membrane currents by TRP channel agonists (native TRPV3 channels; whole cell): elicited currents

CCCCCCCC(=O)OC[C@H](COP(=O)(O)O[C@@H]1[C@H](O)[C@H](O)[C@@H](OP(=O)(O)O)[C@H](OP(=O)(O)O)[C@H]1O)OC(=O)CCCCCCC [diC8-PI(4,5)P2, D-myo-phosphatidylinositol 4,5-bisphosphate C8]
effect on channel activity (TRPV3 R696A [2]): unaffected; also recorded: insensitive
effect on NPOPEN of PI-PLC-stimulated TRPV3 (WT TRPV3): nearly maximal inhibitory effect
effect on channel activity (TRPV3 K705A): unaffected; also recorded: insensitive
